Laboratory results from ChEMBL document CHEMBL1145462, “In vivo pharmacodynamic activity of the glycopeptide dalbavancin” (Antimicrob Agents Chemother, 2007).
In brackets after ≈: the same amount, converted by molar mass.

Tests used:
[1] = test system: Streptococcus pneumoniae; assay: AUC/MIC ratio of Streptococcus pneumoniae 1293 infected neutropenic mouse thigh infection model at 0.44 mg/kg, ip administered every 24 hrs by static effect experiment; assay type: functional; conditions: route intraperitoneal
[2] = test system: Streptococcus pneumoniae; assay: AUC/MIC ratio of Streptococcus pneumoniae ATCC 10813 infected neutropenic mouse thigh infection model at 1.34 mg/kg, ip administered every 24 hrs by static effect experiment; assay type: functional; conditions: route intraperitoneal
[3] = test system: Staphylococcus aureus; assay: AUC/MIC ratio of Staphylococcus aureus ATCC 25923 infected neutropenic mouse thigh infection model at 42.7 mg/kg, ip administered every 24 hrs by static effect experiment; assay type: functional; conditions: route intraperitoneal
[4] = test system: Staphylococcus aureus; assay: AUC/MBC ratio of Staphylococcus aureus 31005 infected neutropenic mouse thigh infection model at 49.3 mg/kg, ip administered every 24 hrs by static effect experiment; assay type: functional; conditions: route intraperitoneal
[5] = test system: Staphylococcus aureus; assay: AUC/MIC ratio of Staphylococcus aureus Smith infected neutropenic mouse thigh infection model at 59 mg/kg, ip administered every 72 hrs by static effect experiment; assay type: functional; conditions: route intraperitoneal
[6] = test system: Staphylococcus aureus; assay: AUC/MIC ratio of Staphylococcus aureus 307109 infected neutropenic mouse thigh infection model at 31 mg/kg, ip administered every 72 hrs by static effect experiment; assay type: functional; conditions: route intraperitoneal
[7] = test system: Staphylococcus aureus; assay: AUC/MBC ratio of Staphylococcus aureus 31005 infected neutropenic mouse thigh infection model at 67.7 mg/kg, ip administered every 72 hrs by static effect experiment; assay type: functional; conditions: route intraperitoneal
[8] = test system: Staphylococcus aureus; assay: AUC/MBC ratio of methicillin-resistant Staphylococcus aureus infected neutropenic mouse thigh infection model at 45.3 mg/kg, ip administered every 24 hrs by 1-log killing experiment; assay type: functional; conditions: route intraperitoneal
[9] = test system: Streptococcus pneumoniae; assay: AUC/MIC ratio of Streptococcus pneumoniae 1396 infected neutropenic mouse thigh infection model at 0.61 mg/kg, ip administered every 72 hrs by 1-log killing experiment; assay type: functional; conditions: route intraperitoneal
[10] = test system: Staphylococcus aureus; assay: AUC/MBC ratio of Staphylococcus aureus ATCC 25923 infected neutropenic mouse thigh infection model at 185 mg/kg, ip administered every 72 hrs by 1-log killing experiment; assay type: functional; conditions: route intraperitoneal
[11] = test system: Staphylococcus aureus; assay: AUC/MBC ratio of Staphylococcus aureus 33591 infected neutropenic mouse thigh infection model at 93 mg/kg, ip administered every 72 hrs by 1-log killing experiment; assay type: functional; conditions: route intraperitoneal
[12] = test system: Staphylococcus aureus; assay: AUC/MBC ratio of methicillin-resistant Staphylococcus aureus infected neutropenic mouse thigh infection model at 62 mg/kg, ip administered every 72 hrs by 1-log killing experiment; assay type: functional; conditions: route intraperitoneal
[13] = test system: Staphylococcus aureus; assay: AUC/MBC ratio of Staphylococcus aureus Smith infected neutropenic mouse thigh infection model at 95 mg/kg, ip administered every 72 hrs by 1-log killing experiment; assay type: functional; conditions: route intraperitoneal
[14] = test system: Staphylococcus aureus; assay: AUC/MBC ratio of Staphylococcus aureus 33591 infected neutropenic mouse thigh infection model at 33.5 mg/kg, ip administered every 24 hrs by 2-log killing experiment; assay type: functional; conditions: route intraperitoneal
[15] = test system: Staphylococcus aureus; assay: AUC/MIC ratio of Staphylococcus aureus 33591 infected neutropenic mouse thigh infection model at 114 mg/kg, ip administered every 72 hrs by 2-log killing experiment; assay type: functional; conditions: route intraperitoneal
[16] = test system: Staphylococcus aureus; assay: AUC/MIC ratio of Staphylococcus aureus Smith infected neutropenic mouse thigh infection model at 148 mg/kg, ip administered every 72 hrs by 2-log killing experiment; assay type: functional; conditions: route intraperitoneal
[17] = test system: Staphylococcus aureus; assay: AUC/MIC ratio of Staphylococcus aureus 307109 infected neutropenic mouse thigh infection model at 37 mg/kg, ip administered every 72 hrs by 2-log killing experiment; assay type: functional; conditions: route intraperitoneal
[18] = test system: Staphylococcus aureus; assay: AUC/MIC ratio of Staphylococcus aureus 31005 infected neutropenic mouse thigh infection model at 127 mg/kg, ip administered every 72 hrs by 2-log killing experiment; assay type: functional; conditions: route intraperitoneal
[19] = test system: Staphylococcus aureus; assay: AUC/MBC ratio of Staphylococcus aureus ATCC 25923 infected neutropenic mouse thigh infection model at 214 mg/kg, ip administered every 72 hrs by 2-log killing experiment; assay type: functional; conditions: route intraperitoneal
[20] = test system: Streptococcus pneumoniae; assay: AUC/MIC ratio of Streptococcus pneumoniae 1199 infected neutropenic mouse thigh infection model at 0.72 mg/kg, ip administered every 72 hrs by static effect experiment; assay type: functional; conditions: route intraperitoneal
[21] = test system: Streptococcus pneumoniae; assay: AUC/MIC ratio of Streptococcus pneumoniae 1396 infected neutropenic mouse thigh infection model at 0.52 mg/kg, ip administered every 72 hrs by static effect experiment; assay type: functional; conditions: route intraperitoneal
[22] = test system: Staphylococcus aureus; assay: AUC/MIC ratio of Staphylococcus aureus ATCC 25923 infected neutropenic mouse thigh infection model at 160 mg/kg, ip administered every 72 hrs by static effect experiment; assay type: functional; conditions: route intraperitoneal
[23] = test system: Staphylococcus aureus; assay: AUC/MIC ratio of Staphylococcus aureus ATCC 25923 infected neutropenic mouse thigh infection model at 51.2 mg/kg, ip administered every 24 hrs by 1-log killing experiment; assay type: functional; conditions: route intraperitoneal
[24] = AUC in bacterial pathogen-infected neutropenic Swiss ICR mouse thigh infection model at 40 mg/kg, ip; assay type: ADME, organism-based; parameters: dose 40 mg/kg, route intraperitoneal; conditions: in vivo
Summary of the method: (§1)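 Thigh-infected neutropenic mice received single intraperitoneal doses (2.5, 5, 10, 20, 40, 80 mg/kg; 0.2 ml/dose). Blood was drawn by retroorbital aspiration from groups of three mice at 0.5, 1, 2, 4, 6, 24, 48, 72 and 96 h. Plasma levels were measured by microbiologic assay with Bacillus subtilis (detection limit 0.10 mg/liter). Noncompartmental analysis was used: half-life by linear least-squares regression, AUC by trapezoidal rule.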

[25] = Cmax in bacterial pathogen-infected neutropenic Swiss ICR mouse thigh infection model at 40 mg/kg, ip; assay type: ADME, organism-based; parameters: dose 40 mg/kg, route intraperitoneal; conditions: in vivo; summary of the method: as §1
[26] = test system: Streptococcus pneumoniae; assay: Bactericidal activity against penicillin-susceptible Streptococcus pneumoniae ATCC 10813 infected neutropenic Swiss ICR mouse thigh infection model assessed as drug level causing 2-log reduction of bacterial count at 1.26 mg/kg, ip dosed every 36 hrs; assay type: functional; conditions: route intraperitoneal
Summary of the method: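 Neutropenic mice (cyclophosphamide ip 150 mg/kg day −4, 100 mg/kg day −1, then every 48 h) received 0.1 ml log-phase inoculum per thigh under halothane. Intraperitoneal dalbavancin started 2 h later and was given for 6 days at q12h, q24h, q36h or q72h, two mice per regimen. Thigh CFU were counted at 144 h. Endpoint doses relative to start-of-therapy counts came from Hill-model nonlinear regression and are expressed per 24 h.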

[27] = test system: Streptococcus pneumoniae; assay: Bactericidal activity in Streptococcus pneumoniae ATCC 10813 infected non-neutropenic mouse thigh infection model assessed as drug level causing 2-log reduction of bacterial count at 2.03 mg/kg/6days; assay type: functional
[28] = test system: Staphylococcus aureus; assay: Antibacterial activity against methicillin-resistant Staphylococcus aureus in presence of 95% mouse serum ultrafiltrate; assay type: functional
Summary of the method: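 MIC determined in broth, heat-treated (100°C, 30 min) 95% mouse serum, and 95% mouse serum ultrafiltrate, using arithmetic dilutions of 0.02 mg/liter per tube. Protein binding estimated as (MIC in 95% serum − MIC in ultrafiltrate)/MIC in 95% serum.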

[29] = test system: Staphylococcus aureus; assay: Antibacterial activity against Staphylococcus aureus 33591 by microdilution method; assay type: functional
Summary of the method: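 MICs in duplicate on at least two occasions by standard CLSI broth microdilution; S. aureus grown and quantified in Mueller-Hinton broth/agar.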

[30] = Half life in bacterial pathogen-infected neutropenic Swiss ICR mouse thigh infection model at 5 mg/kg, ip; assay type: ADME, organism-based; parameters: dose 5 mg/kg, route intraperitoneal; conditions: in vivo; summary of the method: as §1
[31] = AUC in bacterial pathogen-infected neutropenic Swiss ICR mouse thigh infection model at 5 mg/kg, ip; assay type: ADME, organism-based; parameters: dose 5 mg/kg, route intraperitoneal; conditions: in vivo; summary of the method: as §1
[32] = Cmax in bacterial pathogen-infected neutropenic Swiss ICR mouse thigh infection model at 20 mg/kg, ip; assay type: ADME, organism-based; parameters: dose 20 mg/kg, route intraperitoneal; conditions: in vivo; summary of the method: as §1

Which RatioAUC/MIC [1] does the source give for `CN[C@H]1C(=O)N[C@@H]2Cc3ccc(cc3)Oc3cc4cc(c3O[C@@H]3O[C@H](C(=O)O)[C@@H](O)[C@H](O)[C@H]3NC(=O)CCCCCCCCC(C)C)Oc3ccc(cc3Cl)[C@@H](O)[C@@H]3NC(=O)[C@H](NC(=O)[C@@H]4NC(=O)[C@@H](NC2=O)c2cc(cc(O)c2Cl)Oc2cc1ccc2O)c1ccc(O)c(c1)-c1c(O[C@H]2O[C@H](CO)[C@@H](O)[C@H](O)[C@@H]2O)cc(O)cc1[C@@H](C(=O)NCCCN(C)C)NC3=O` [DALBAVANCIN] here?
The RatioAUC/MIC was 17.4.

What about the RatioAUC/MIC [2] of the same compound?
The RatioAUC/MIC was 7.5.

And the RatioAUC/MIC [3]?
Its RatioAUC/MIC is 216.

What about the Ratio [4] of the same compound?
The Ratio was 242.

And the RatioAUC/MIC [5]?
Its RatioAUC/MIC is 96.

And the RatioAUC/MIC [6]?
Its RatioAUC/MIC is 94.

What about the Ratio [7] of the same compound?
Its Ratio is 112.

What about the Ratio [8] of the same compound?
Its Ratio is 109.

What about the RatioAUC/MIC [9] of the same compound?
The RatioAUC/MIC was 4.3.

What about the Ratio [10] of the same compound?
Its Ratio is 76.1.

What about the Ratio [11] of the same compound?
Its Ratio is 76.6.

What about the Ratio [12] of the same compound?
Its Ratio is 48.8.

And the Ratio [13]?
The Ratio was 78.

What about the Ratio [14] of the same compound?
Its Ratio is 74.3.

What about the RatioAUC/MIC [15] of the same compound?
The RatioAUC/MIC was 195.

And the RatioAUC/MIC [16]?
Its RatioAUC/MIC is 254.

And the RatioAUC/MIC [17]?
The RatioAUC/MIC was 121.

What about the RatioAUC/MIC [18] of the same compound?
Its RatioAUC/MIC is 364.

What about the Ratio [19] of the same compound?
Its Ratio is 88.1.

And the RatioAUC/MIC [20]?
Its RatioAUC/MIC is 10.3.

What about the RatioAUC/MIC [21] of the same compound?
Its RatioAUC/MIC is 4.

And the RatioAUC/MIC [22]?
The RatioAUC/MIC was 274.

What about the RatioAUC/MIC [23] of the same compound?
Its RatioAUC/MIC is 250.

What about the AUC [24] of the same compound?
The AUC was 5360 µg·h/mL.

And the Cmax [25]?
The Cmax was 663 µg/mL.

And the Activity [26]?
The Activity was 1.81.

And the Activity [27]?
The Activity was 2.66.

What about the MIC [28] of the same compound?
Its MIC is 0.5 µg/mL.

What about the MBC [29] of the same compound?
Its MBC is 0.25 µg/mL (≈ 0.138 µM).

What about the MIC [29] of the same compound?
Its MIC is 0.12 µg/mL (≈ 0.0661 µM).

And the half-life [30]?
The half-life was 9.6 h.

And the AUC [31]?
Its AUC is 285 µg·h/mL.

And the Cmax [32]?
Its Cmax is 190 µg/mL.
